Inhibition and Survival data for 10 compounds are collected here from ChEMBL document CHEMBL1671729, “In vivo protection provided by a synthetic new alpha-galactosyl ceramide analog against bacterial and viral infections in murine models” (2010).

Test [1] concerns Staphylococcus aureus. Kind of test: Antibacterial activity against luminescent Staphylococcus aureus Xen29 infected in BALB/c mouse deep thigh wound infection model assessed as reduction in bacterial load at 150 ug/kg, ip administered 6 hr post infection after infection measured 48 hrs post infection by iVIS in-vivo imaging system. The test is classed as functional, organism-based. The procedure, abridged: (§1)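 Female BALB/c mice were infected in the left posterior thigh muscle with 3 × 10^8 CFU luminescent S. aureus Xen29 in 200 μl PBS. Glycolipid at 150 μg/kg or vehicle was given i.p. at 3 h, 0 h or 6 h post-infection. Live mice were imaged at 48 h, and RLU per mouse was compared by one-way ANOVA with Tukey posttest.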

Test [2] has as its system Japanese encephalitis virus. The test can be described thus: Antiviral activity against Japanese encephalitis virus RP-9 infected in C57BL/6 mouse assessed as mouse survival rate at 1 ug, ip administered one day after viral infection measured after 25 days post infection relative to solvent treated control. The test is classed as functional.
In test [3] the test system is Japanese encephalitis virus. Kind of test: Antiviral activity against Japanese encephalitis virus RP-9 infected in C57BL/6 mouse assessed as mouse survival rate at 1 ug, ip administered simultaneously with viral infection measured after 25 days post infection relative to solvent treated control. The test is classed as functional.
The subject of test [4] is Staphylococcus aureus. Kind of test: Antibacterial activity against luminescent Staphylococcus aureus Xen29 infected in BALB/c mouse deep thigh wound infection model assessed as reduction in bacterial load at 150 ug/kg, ip administered 3 hrs post infection by iVIS in-vivo imaging system. The test is classed as functional, organism-based. The procedure, abridged:
as §1

Test [5] relates to Japanese encephalitis virus. The test can be described thus: Antiviral activity against Japanese encephalitis virus RP-9 infected in C57BL/6 mouse assessed as mouse survival rate at 1 ug, ip administered one day before viral infection measured after 25 days post infection relative to solvent treated control. The test is classed as functional.
Test [6] has as its system Japanese encephalitis virus. Kind of test: Antiviral activity against Japanese encephalitis virus RP-9 infected in Stat-1-knockout immunodeficient C57BL/6 mouse assessed as mouse survival rate at 1 ug, ip administered one day before and 1 day after viral infection measured after 25 days post infection relative to solvent treated control. The test is classed as functional.

Test [7] has as its system Japanese encephalitis virus. The test can be described thus: Antiviral activity against Japanese encephalitis virus RP-9 infected in C57BL/6 mouse assessed as mouse survival rate at 1 ug, ip administered one day before and 1 day after viral infection measured after 25 days post infection relative to solvent treated control. The test is classed as functional.
The subject of test [8] is Japanese encephalitis virus. The test can be described thus: Antiviral activity against Japanese encephalitis virus RP-9 infected in Ig-mu chain-knockout immunodeficient C57BL/6 mouse assessed as mouse survival rate at 1 ug, ip administered one day before and 1 day after viral infection measured after 25 days post infection relative to solvent treated control. The test is classed as functional, organism-based.

For test [9], the system named is Staphylococcus aureus. Kind of test: Antibacterial activity against luminescent Staphylococcus aureus Xen29 infected in BALB/c mouse deep thigh wound infection model assessed as reduction in bacterial load at 150 ug/kg, ip administered immediately after infection measured 48 hrs post infection by iVIS in-vivo imaging system. The test is classed as functional, organism-based. An outline of the steps: as §1

The test system of test [10] is Novosphingobium capsulatum. The test can be described thus: Antibacterial activity against Sphingomonas capsulata ATCC 14666 infected in C57BL/6 mouse assessed as reduction in lung bacterial load at 50 ug/kg, ip administered 2 hrs post infection measured 24 hrs post infection. The test is classed as functional, organism-based.
Test [11] concerns Novosphingobium capsulatum. Kind of test: Antibacterial activity against Sphingomonas capsulata ATCC 14666 infected in C57BL/6 mouse assessed as reduction in lung bacterial load at 100 ug/kg, ip administered 2 hrs post infection measured 24 hrs post infection. The test is classed as functional, organism-based.
Test [12] deals with Japanese encephalitis virus. Kind of test: Antiviral activity against Japanese encephalitis virus RP-9 infected in CD8-alpha chain-knockout immunodeficient C57BL/6 mouse assessed as mouse survival rate at 1 ug, ip administered one day before and 1 day after viral infection measured after 25 days post infection relative to solvent treated control. The test is classed as functional.

Each structure is given as a SMILES string. Activity calls are given as the source filed them. The rule behind the calls is not given here.

Regarding `CCCCCCCCCCCCCC[C@@H](O)[C@@H](O)[C@H](CO[C@H]1O[C@H](C(=O)O)[C@H](O)[C@H](O)[C@H]1O)NC(=O)CCCCCCCCCCc1ccc(Oc2ccc(F)cc2)cc1`, in the test with Staphylococcus aureus [1], the inhibition entry is “inactive”. Also, the Survival in test [2] is reported as 20%; in test [3] it was 40%; in [5], 80%; in test [6], 23%; in test [7] it was 64%. The inhibition entry (with Staphylococcus aureus [4]; with Staphylococcus aureus [9]; in [10]) was “Active” each time. Moreover, the Survival result in [8] is “inactive”.
Regarding `CCCCCCCCCCCCCC[C@@H](O)[C@@H](O)[C@H](CO[C@H]1O[C@H](CO)[C@H](O)[C@H](O)[C@H]1O)NC(=O)CCCCCCCc1ccc(F)cc1`, the Survival in test [7] worked out at 57%. Also, the inhibition entry in test [10] was “Active”.
Regarding `CCCCCCCCCCCCCC[C@@H](O)[C@@H](O)[C@H](CO[C@H]1O[C@H](CO)[C@H](O)[C@H](O)[C@H]1O)NC(=O)CCCCCCCCCCc1ccccc1`, the inhibition result in [11] was “Active”.
As for `CCCCCCCCCCCCCCCCCCCCCCCCCC(=O)N[C@@H](CO[C@H]1O[C@H](CO)[C@H](O)[C@H](OS(=O)(=O)O)[C@H]1O)[C@H](O)[C@H](O)CCCCCCCCCCCCCC`, the inhibition result in [11] is “inactive”.
As to `CCCCCCCCCCCCCC[C@@H](O)[C@@H](O)[C@H](CO[C@H]1O[C@H](CO)[C@H](O)[C@H](O)[C@H]1O)NC(=O)CCCCCCCc1ccccc1`, in test [11], the inhibition result is “Active”.
With `CCCCCCCCCCCCCCCCCCCCCCCCCC(=O)N[C@@H](CO[C@H]1O[C@H](CO)[C@H](O)[C@H](O)[C@H]1O)[C@H](O)[C@H](O)CCCCCCCCCCCCCC` [RGI-7000], the inhibition entry (with Staphylococcus aureus [4]; in [11]) was “Active” in each case. In addition, the Survival in [7] was found to be 57%.
With `CCCCCCCCCCCCCCCCCCCCCCCCCC(=O)N[C@@H](CO[C@H]1O[C@H](C(=O)O)[C@H](O)[C@H](O)[C@H]1O)[C@H](O)[C@H](O)CCCCCCCCCCCCCC`, the inhibition result in [11] is “Active”.
As for `CCCCCCCCCCCCCCCCCCCCCCCC(=O)N[C@@H](CO[C@H]1O[C@H](CO)[C@H](O)[C@H](O)[C@H]1O)[C@H](O)[C@H](O)CCCCC`, the inhibition entry in test [11] is “inactive”.
Same read-out and setting: as for `CCCCCCCCCCCCCCC[C@@H](O)[C@H](CO[C@H]1O[C@H](C(=O)O)[C@H](O)[C@H](O)[C@H]1O)NC(=O)CCCCCCCCCCCCC`, the entry is “inactive”.
With `CCCCCCCCCCCCCC[C@@H](O)[C@@H](O)[C@H](CO[C@H]1O[C@H](C(=O)O)[C@H](O)[C@H](O)[C@H]1O)NC(=O)CCCCCCCCCCc1ccc(F)cc1`, the Survival in test [2] was determined as 25%; in test [3] it was 60%; in test [5] it was 60%; in test [6], 0%; in test [12], 22%; in [7], 71%. In addition, the inhibition entry (in the test on Staphylococcus aureus [4]; in [10]) was “Active” in each case. For the same compound, the Survival entry in test [8] was “inactive”.
